Data taken from ChEMBL document CHEMBL1126160, “Synthesis and structure-activity relationships of 7-diazabicycloalkylquinolones, including danofloxacin, a new quinolone antibacterial agent for veterinary medicine” (J Med Chem, 1992).
In brackets after ≈: the same amount, converted by molar mass.

What was measured:
Format in all cases: functional
[1] = tested on: Bordetella bronchiseptica; test: In vitro antibacterial activity against aerobically grown Bordetella bronchiseptica (73A009)
In short: (§1)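 Agar dilution MICs. Aerobic strains were tested on brain heart infusion agar and incubated aerobically at 37 °C for 18–20 h.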

Escherichia coli [2] = test: In vitro antibacterial activity against aerobically grown Escherichia coli (51A538); in short: as §1
Phocaeicola vulgatus = test: In vitro antibacterial activity against anaerobically grown Bacteroides vulgatus (78D029)
In short: (§2)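 Agar dilution MICs. Anaerobic strains were tested on tryptose agar with 5% bovine blood and incubated 48 h at 39 °C in an anaerobe chamber under N2/CO2/H2 (80:10:10).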

Clostridium perfringens = test: microbe, parasite or virus in culture
[3] = In vitro evaluation for antibacterial activity against anaerobically grown Treponema hyodysenteriae (94A007); conditions: Brachyspira hyodysenteriae
Escherichia coli [4] = test: The Escherichia coli DNA cleavage endpoint value which is the minimum amount of compound required (micro g/mL) to induce detectable cleavage of supercoiled pBR322 substrate to the linear form (gyrase)
In short: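 DNA gyrase A and B subunits were purified from E. coli overproducers. About 2 units of holoenzyme were incubated with pBR322 in Tris-HCl pH 7.5 containing MgCl2, spermidine, DTT, 0.2 mM ATP, BSA and tRNA. Drug was added as 2-fold serial dilutions, and reactions ran for 60 min at 25 °C. Reactions were stopped with SDS and proteinase K, then run on agarose and stained with ethidium. The endpoint was the lowest concentration giving detectable linear DNA.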

Salmonella enterica = test: In vitro antibacterial activity against aerobically grown Salmonella choleraesuis (58B015)
Staphylococcus aureus = test: In vitro antibacterial activity against aerobically grown Staphylococcus aureus (54B004); in short: as §1
Pasteurella multocida = test: In vitro antibacterial activity against aerobically grown Pasteurella multocida (59A006); in short: as §1
[5] = tested on: Actinobacillus pleuropneumoniae; test: In vitro antibacterial activity against anaerobically grown Actinobacillus pleuropneumoniae ([…]); in short: as §2
Trueperella pyogenes = test: In vitro antibacterial activity against anaerobically grown Actinomyces pyogenes (14D002); in short: as §2

CN1C[C@@H]2C[C@H]1CN2c1c(F)cc2c(=O)c(C(=O)O)cn(C3CC3)c2c1Cl
MIC [1]: 0.39 µg/mL (≈ 0.995 µM) | MIC (Escherichia coli [2]): < 0.05 µg/mL | MIC (Phocaeicola vulgatus): 0.78 µg/mL (≈ 1.99 µM) | MIC (Clostridium perfringens): 0.2 µg/mL (≈ 0.51 µM) | MIC [3]: 6.25 µg/mL (≈ 16 µM) | MIC (Escherichia coli [4]): 0.19 µg/mL (≈ 0.485 µM) | MIC (Salmonella enterica): < 0.05 µg/mL | MIC (Staphylococcus aureus): 0.1 µg/mL (≈ 0.255 µM) | MIC (Pasteurella multocida): < 0.05 µg/mL | MIC [5]: < 0.05 µg/mL | MIC (Trueperella pyogenes): 0.39 µg/mL (≈ 0.995 µM)
